Laboratory results from ChEMBL document CHEMBL4024768, “Discovery and Optimization of Thiazolidinyl and Pyrrolidinyl Derivatives as Inhaled PDE4 Inhibitors for Respiratory Diseases” (J Med Chem, 2017).
Values belong to the molecule of their own block, whether it stands above or below them.

Legend:
[1] = Inhibition of PDE4 in human U937 cell lysates assessed as residual cAMP after 2.5 mins by LANCE assay
[2] = Inhibition of PDE4 in human PBMC assessed as reduction in LPS-induced TNFalpha release after 18 hrs by quantitative ELISA
Rattus norvegicus = assay: Anti-inflammatory activity in OVA-induced airway inflammation Brown Norway rat model assessed inhibition of eosinophils recruitment in bronchoalveolar lavage fluid administered intratracheally as powder formulation 2 hrs before aerosolized OVA challenge measured at 24 hrs post aerosolized OVA challenge; type: functional
How it was run: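 Male Brown Norway rats sensitized i.p. with OVA (1 mg/rat) plus Al(OH)3 (100 mg/rat) in saline on 3 consecutive days. Challenged 2–3 weeks later with nose-only 1% OVA aerosol for 30 min. Lactose-blended dry powder (10 mg/kg total powder) insufflated intratracheally; dose taken from needle weight difference. BAL with 3 × 4 mL HBSS/EDTA/HEPES at 24 h; total and differential counts by automated counter. ED50 from fitted dose–response curve.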

[3] = Protein binding in human plasma at 5 uM after 5 hrs by LC-MS/MS analysis; type: ADME, cell-free; conditions: read-out: PPB (converted)
[4] = Apparent permeability across apical to basolateral side in human Caco2 cells at 10 uM after 2 hrs by LC-MS/MS analysis; type: ADME, cell-based; conditions: Caco-2
[5] = Intrinsic clearance in human hepatocytes assessed per million cells at 1 uM measured after 90 mins by LC-MS/MS analysis; type: ADME, cell-based, Hepatocyte; conditions: read-out: CLH
How it was run: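 Compound at 1 μM with hepatocytes (1 million cells/mL) in Leibovitz L-15 at 37 °C, in duplicate. Sampled at 0, 10, 20, 30, 60 and 90 min, quenched with ice-cold acetonitrile, centrifuged, and unchanged compound measured by LC−MS/MS. Included 7-ethoxycoumarin and 7-hydroxycoumarin activity controls and cell-free medium controls.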

[6] = Intrinsic clearance in human liver microsomes at 1 uM measured after 60 mins in presence NADPH by LC-MS/MS analysis; type: ADME, microsome; conditions: read-out: CLH
How it was run: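 Compound at 1 μM with human liver microsomes (0.8 mg protein/mL) in Dulbecco's buffer pH 7.4, 1 mM NADPH, 37 °C, in duplicate. Sampled at 0, 5, 10, 20, 30 and 60 min, quenched with ice-cold acetonitrile, and unchanged compound measured by LC−MS/MS. No-NADPH controls; midazolam (1 μM) as phase I control.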

[7] = Metabolic stability in human plasma assessed as compound remaining at 1 uM measured after 60 mins in presence of NADPH by LC-MS/MS analysis; type: ADME, cell-free; conditions: read-out: Stability
[8] = Apparent permeability across basolateral to apical side in human Caco2 cells at 10 uM after 2 hrs by LC-MS/MS analysis; type: ADME, cell-based; conditions: Caco-2
[9] = Metabolic stability in human lung S9 fraction assessed as compound remaining at 1 uM measured after 60 mins in presence of NADPH by LC-MS/MS analysis; type: ADME; conditions: read-out: Stability

Structure (SMILES): COCCC(=O)N1CCS[C@H]1C(=O)O[C@@H](Cc1c(Cl)c[n+]([O-])cc1Cl)c1ccc(OC(F)F)c(OCC2CC2)c1 (relative stereo)
IC50 [1]: 0.028 nM | IC50 [2]: 0.86 nM

Structure (SMILES): CCCC1O[C@@H]2C[C@H]3[C@@H]4CCC5=CC(=O)C=C[C@]5(C)[C@H]4[C@@H](O)C[C@]3(C)[C@]2(C(=O)CO)O1 (stereo partly drawn) [BUDESONIDE]
inhibition (Rattus norvegicus): Dose-dependent effect | ED50 (Rattus norvegicus; inhaled or nasal): 0.04 µmol/kg

Structure (SMILES): Cc1cc(S(=O)(=O)N2CCS[C@H]2C(=O)O[C@@H](Cc2c(Cl)c[n+]([O-])cc2Cl)c2ccc(OC(F)F)c(OCC3CC3)c2)c(C)s1 (relative stereo)
IC50 [1]: 0.176 nM | IC50 [2]: 0.17 nM

Structure (SMILES): COCCS(=O)(=O)N1CCC[C@H]1C(=O)O[C@@H](Cc1c(Cl)c[n+]([O-])cc1Cl)c1ccc(OC(F)F)c(OCC2CC2)c1 (relative stereo)
IC50 [1]: 0.0442 nM | IC50 [2]: 0.31 nM

Structure (SMILES): COc1ccc(S(=O)(=O)N2CCCC[C@H]2C(=O)O[C@@H](Cc2c(Cl)c[n+]([O-])cc2Cl)c2ccc(OC(F)F)c(OCC3CC3)c2)cc1C(=O)N(C)C (relative stereo)
fraction unbound at 5 h, 5 µM [3]: 0.0023 | Papp A→B at 2 h, 10 µM [4]: 13.2 ×10⁻⁶ cm/s | hepatocyte CLint at 1 µM [5]: 33.2 µL/min/1e6 cells | microsomal CLint at 1 µM [6]: 244 µL/min/mg | remaining at 1 h, 1 µM [7]: 88.2% | Papp B→A at 2 h, 10 µM [8]: 68.4 ×10⁻⁶ cm/s | IC50 [1]: 0.031 nM | remaining at 1 h, 1 µM [9]: 59.7% | IC50 [2]: 0.015 nM

Structure (SMILES): COc1ccc(S(=O)(=O)N2CCS[C@H]2C(=O)O[C@@H](Cc2c(Cl)c[n+]([O-])cc2Cl)c2ccc(OC(F)F)c(OCC3CC3)c2)cc1OC (relative stereo)
fraction unbound at 5 h, 5 µM [3]: 0.004 | Papp A→B at 2 h, 10 µM [4]: 0.25 ×10⁻⁶ cm/s | hepatocyte CLint at 1 µM [5]: 53.8 µL/min/1e6 cells | microsomal CLint at 1 µM [6]: 200 µL/min/mg | remaining at 1 h, 1 µM [7]: 101% | Papp B→A at 2 h, 10 µM [8]: 0.82 ×10⁻⁶ cm/s | IC50 [1]: 0.041 nM | remaining at 1 h, 1 µM [9]: 50.7% | IC50 [2]: 0.057 nM

Structure (SMILES): CN(C)C(=O)c1cccc(S(=O)(=O)N2CCS[C@@H]2C(=O)O[C@@H](Cc2c(Cl)c[n+]([O-])cc2Cl)c2ccc(OC(F)F)c(OCC3CC3)c2)c1
IC50 [1]: 0.047 nM | IC50 [2]: 0.047 nM

Structure (SMILES): O=C(O[C@@H](Cc1c(Cl)c[n+]([O-])cc1Cl)c1ccc(OC(F)F)c(OCC2CC2)c1)[C@H]1CCCN1S(=O)(=O)c1ccccc1
IC50 [1]: 0.06 nM | IC50 [2]: 0.34 nM

Structure (SMILES): O=C(O[C@@H](Cc1c(Cl)c[n+]([O-])cc1Cl)c1ccc(OC(F)F)c(OCC2CC2)c1)c1ccccc1S(=O)(=O)c1ccccc1
IC50 [1]: 0.323 nM

Structure (SMILES): Cn1cnc(S(=O)(=O)N2CCS[C@H]2C(=O)O[C@@H](Cc2c(Cl)c[n+]([O-])cc2Cl)c2ccc(OC(F)F)c(OCC3CC3)c2)c1
fraction unbound at 5 h, 5 µM [3]: 0.015 | Papp A→B at 2 h, 10 µM [4]: 0.22 ×10⁻⁶ cm/s | hepatocyte CLint at 1 µM [5]: 66.9 µL/min/1e6 cells | microsomal CLint at 1 µM [6]: 281 µL/min/mg | remaining at 1 h, 1 µM [7]: 101% | Papp B→A at 2 h, 10 µM [8]: 3.95 ×10⁻⁶ cm/s | IC50 [1]: 0.02 nM | remaining at 1 h, 1 µM [9]: 77.7% | IC50 [2]: 0.028 nM

The next lines start with the values.

IC50 [1]: 0.109 nM | IC50 [2]: 0.4 nM
Structure (SMILES): O=C(O[C@@H](Cc1c(Cl)c[n+]([O-])cc1Cl)c1ccc(OC(F)F)c(OCC2CC2)c1)[C@@H]1CCCN1S(=O)(=O)c1ccccc1 (relative stereo)

IC50 [1]: 6.4 nM
Structure (SMILES): CN(C)C(=O)c1cccc(S(=O)(=O)N2CCS[C@@H]2C(=O)O[C@H](Cc2c(Cl)c[n+]([O-])cc2Cl)c2ccc(OC(F)F)c(OCC3CC3)c2)c1

IC50 [1]: 0.176 nM | IC50 [2]: 0.26 nM
Structure (SMILES): O=C(O[C@@H](Cc1c(Cl)c[n+]([O-])cc1Cl)c1ccc(OC(F)F)c(OCC2CC2)c1)[C@@H]1SCCN1S(=O)(=O)c1ccccc1 (relative stereo)

fraction unbound at 5 h, 5 µM [3]: 0.0017 | Papp A→B at 2 h, 10 µM [4]: 0.23 ×10⁻⁶ cm/s | hepatocyte CLint at 1 µM [5]: 47.6 µL/min/1e6 cells | microsomal CLint at 1 µM [6]: 360 µL/min/mg | remaining at 1 h, 1 µM [7]: 98.8% | Papp B→A at 2 h, 10 µM [8]: 7.67 ×10⁻⁶ cm/s | IC50 [1]: 0.026 nM | remaining at 1 h, 1 µM [9]: 71.2% | IC50 [2]: 0.022 nM
Structure (SMILES): COc1ccc(S(=O)(=O)N2CCS[C@H]2C(=O)O[C@@H](Cc2c(Cl)c[n+]([O-])cc2Cl)c2ccc(OC(F)F)c(OCC3CC3)c2)cc1C(=O)N(C)C (relative stereo)

IC50 [1]: 3.01 nM
Structure (SMILES): CN(C)C(=O)c1cccc(S(=O)(=O)N2CCS[C@H]2C(=O)O[C@H](Cc2c(Cl)c[n+]([O-])cc2Cl)c2ccc(OC(F)F)c(OCC3CC3)c2)c1

IC50 [1]: 0.825 nM
Structure (SMILES): O=C(O[C@@H](Cc1c(Cl)c[n+]([O-])cc1Cl)c1ccc(OC(F)F)c(OCC2CC2)c1)c1cccn1S(=O)(=O)c1ccccc1

IC50 [1]: 0.0324 nM | IC50 [2]: 0.36 nM
Structure (SMILES): COc1ccc(S(=O)(=O)N2CCC[C@H]2C(=O)O[C@@H](Cc2c(Cl)c[n+]([O-])cc2Cl)c2ccc(OC(F)F)c(OCC3CC3)c2)cc1OC (relative stereo)
